# The list is not random: actives were taken first. Their share in the collection is about 1.6%.
# FLuc inh counter = Photinus pyralis luciferase inhibition counter-screen | P08659 | ATPLite firefly luciferase biochemical luminescence, 10 min | inhibition, % at 10 µM | hit rate 1.5% among 200,000 | AID 1006;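 active = inhibition above about 50% when tested at 10 µM, limit read from the data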
# Target sequence (P08659 whole entry, looked up): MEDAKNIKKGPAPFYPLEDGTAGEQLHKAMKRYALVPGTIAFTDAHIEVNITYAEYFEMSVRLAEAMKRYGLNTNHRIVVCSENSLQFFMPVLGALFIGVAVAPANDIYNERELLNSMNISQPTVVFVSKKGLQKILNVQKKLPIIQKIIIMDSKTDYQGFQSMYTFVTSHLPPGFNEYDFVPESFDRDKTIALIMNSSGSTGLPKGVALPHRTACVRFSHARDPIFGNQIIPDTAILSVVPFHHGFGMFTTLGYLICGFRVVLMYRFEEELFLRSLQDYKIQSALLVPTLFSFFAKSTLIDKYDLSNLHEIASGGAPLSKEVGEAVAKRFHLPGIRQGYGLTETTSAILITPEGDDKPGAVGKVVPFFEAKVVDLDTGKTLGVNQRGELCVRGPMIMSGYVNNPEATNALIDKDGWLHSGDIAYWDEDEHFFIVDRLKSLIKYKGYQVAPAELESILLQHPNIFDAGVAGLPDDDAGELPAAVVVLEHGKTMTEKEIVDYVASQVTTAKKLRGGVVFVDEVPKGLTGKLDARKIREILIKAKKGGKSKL
# FLuc stim CS = affects firefly luciferase, flagging false hits in luciferase stimulation screens | ATPlite luciferase biochemical, luminescence, 10 min; 0 = ATP-free wells, 1 = DMSO control | 200,000 tested, under 10 active | AID 1027 | activation factor at 10 µM | P08659;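 active = luciferase activation factor, scaled between plate controls, of at least 2 with compound at 10 µM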
#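 assay system = Luciferase/luciferin detection reagent, cell-free biochemical luciferase assay | also added = ATP substrate | times = 10 min post-reagent at room temperature | measured by = luminescence from luciferase reaction | measure = luciferase activation, seen as luminescence increase over controls | benchmarks = low control with PBS replacing ATP, high control enzyme plus ATP without compound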
# PPC-1+TRAIL kill = PPC-1 cancer cell killing with TRAIL present; AID 1443; cell killing (% activity), % at 4 µM or 5 µM; PPC-1 cells + TRAIL, ATPLite viability luminescence; hit rate 0.41% among 220,000;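 active = cell killing above 50% in the first pass at 4 µM, then a duplicate retest at 5 µM averaging 50% or more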;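 note: plate controls were cells with TRAIL plus DMSO for no effect and medium-only wells lacking cells for full effect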
# C8 TRAIL sens = caspase-8 TRAIL sensitization; inhibition (viability loss, TRAIL sensitization), % at 10 µM; NB7+C8 cells + TRAIL, ATPlite viability luminescence; hit rate 1% among 360,000;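 active = compounds causing at least 50% loss of cell viability in the single-dose screen, relative to plate controls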
# An asterisk follows results filed as active; x = not tested or not shown.
SMILES,FLuc inh counter,FLuc stim CS,PPC-1+TRAIL kill,C8 TRAIL sens
Cc1ccc(NC(=S)c2nc3ccccc3[nH]2)c(C)c1,85*,0.2,38,73*
COCCOC(=O)c1c(C)oc2ccc(OCc3cc(C(=O)OC)oc3C)cc12,-11,1.1,-1,3
COc1cccc(C(=O)Nc2cccc(-c3ccc(N4CCOCC4)nn3)c2)c1OC,x,x,x,67*
Cc1nc2c(ccc3nc(NC(=O)c4ccc5c(c4)OCCO5)sc32)s1,86*,0.1,46,80*
c1ccc(OCCSc2nnc3sc4ccccc4n23)cc1,80*,0.2,40,37
CC(=O)Nc1ccc([C@H]2[C@H](C)CC[C@H]3C(=O)N4[C@@H](CC[C@@H](C)[C@@H]4c4ccc(NC(C)=O)cc4)C(=O)N32)cc1,-6,1.1,9,x
CCOc1cc(/C=C\[N+](=O)[O-])ccc1OCC(=O)Nc1ccccc1C,-4,1,2,64*
CCOc1ccccc1/C=N/Nc1ccnc(=O)[nH]1,x,x,x,1
Cc1ccc(/C=C/C(=O)Nc2ccccc2C(N)=O)cc1,93*,0.1,84*,84*
CCN(CC)c1ccc(C=C2C(=O)OC3(CCCCC3)OC2=O)cc1,-5,1,28,-2
CCOc1ccc(-c2cc(C(=O)NCCCN3CCN(CC)CC3)c3ccccc3n2)cc1,67*,0.3,31,47
COc1ccccc1-c1cc2nc(-c3ccccc3)cc(N3CCN(C(=O)c4ccco4)CC3)n2n1,x,x,x,75*
Cc1cc(C(=O)COC(=O)c2ccc3c(c2)OCO3)c(C)n1Cc1cccs1,31,0.7,-2,19
C/C(=N\Nc1cccc2cccnc12)c1ccccc1O,68*,0.3,37,40
O=c1nccc(N/N=C/c2ccccc2O)[nH]1,x,x,x,64*
COc1cc(NC(=O)Nc2nc(C(N)Cc3ccc(C(F)(F)F)cc3)cs2)cc(OC)c1OC (configuration not stated),x,x,x,53*
CN(Cc1cnc2nc(N)nc(N)c2n1)c1ccc(C(=O)NC(CCC(=O)O)C(=O)O)c2ccccc12 (configuration not stated),x,x,x,83*
CCOC(=O)NC(O)C(=O)c1ccc(F)cc1 (configuration not stated),-9,1.1,12,-3
O=C(O/N=C1/CCCc2occc21)c1ccc(F)cc1,80*,0.2,-8,-4
O=C1NCC(COCc2ccccc2)O1 (configuration not stated),-7,1.1,21,3
Nc1c2c(nc3sc4c(c13)CCCC4)-c1ccccc1CC2,x,x,42,66*
CC1=NN(c2ccccc2)C(=O)/C1=C\N(O)c1ccccc1,x,x,x,-13
Cc1cccc2sc(NC(=O)CN(C)S(=O)(=O)c3ccc(Br)s3)nc12,-7,1.1,13,-1
CC(=S)/C=C1\Sc2ccccc2N1C,-6,1.1,12,-7
Cc1ccc(Nc2nc(N)nc(CCl)n2)cc1,x,x,48,93*
SMILES,FLuc inh counter,FLuc stim CS,PPC-1+TRAIL kill,C8 TRAIL sens
COc1ccccc1N=C1NC(=O)/C(=C/c2ccc(N(C)C)cc2)S1,x,x,x,49*
Cc1nc(-c2ccc(NC(=O)/C=C\C(=O)O)cc2)cs1,46,0.5,7,17
Cc1ccc(CNc2ccc3c(c2)ncn3C(C)C)cc1,x,x,14,-1
CCOc1ccc(C(=O)NC(Cc2ccccc2)C(=O)OC)cc1 (configuration not stated),53*,0.5,19,5
CC(=O)Nc1ccc(-c2cn3ccsc3n2)cc1,67*,0.3,34,36
CCOC(=O)NC(=O)CSc1nc(C)cc(C)c1C#N,36,0.6,37,72*
COc1ccc(-c2cc(C(=O)NN)[nH]n2)cc1,6,0.9,14,17
CC1CCCCC1NC(=O)/C=C/c1nc2ccccc2s1 (configuration not stated),20,0.8,14,6
COc1cccc(-c2nc(CCl)cs2)c1,7,0.9,-1,8
CCCC(=O)N1CCN(c2ccc(NC(=O)c3cccs3)cc2Cl)CC1,-6,1.1,x,-5
COc1ccc(/C(C)=N/Nc2ccccc2Cl)c(O)c1,x,x,11,-29
CN1C=CC(=C2C(=O)c3ccccc3C2=O)C=C1,75*,0.2,46,x
CN(C)c1ccc(C=c2c3ccccc3n3c2cc(-c2ccccc2)[n+]3C)cc1,x,x,x,54*
Cc1nn(-c2ccccc2)c(Cl)c1/C=N/NC(=O)c1[nH]ncc1Br,x,x,x,73*
O=C(N/N=C/c1cccc([N+](=O)[O-])c1O)c1cccs1,67*,0.3,13,42
CCN(CC)c1ccc(NC(=O)c2cncc(Br)c2)cc1,9,0.9,20,7
Cc1cccc(NC(=O)CCc2ccc(N3C(N)=NC(N)=NC3(C)C)cc2)c1,x,x,x,80*
N/C(=N\OC(=O)CCC1CCCCC1)c1cccnc1,63*,0.4,1,-1
CC1=C(C(=O)OCc2ccccc2)C(c2ccc(N(C)C)cc2)NC(=O)N1 (configuration not stated),-6,1.1,0,-30
O=C(N/N=C/c1ccc(Br)cc1)c1ccc(Br)o1,58*,0.4,16,33
O=C(Cc1ccccc1)Nc1nc(=O)c2ccccc2s1,-2,1,15,1
COc1ccc(C(=O)NC2=NCCS2)cc1,x,x,x,4
Nc1ccc(-c2cnc(-c3ccc(N)cc3)nc2)cc1,74*,0.3,-10,73*
C/C(=N\Nc1nc2ccccc2[nH]1)c1cc2ccccc2o1,78*,0.2,14,59*
Cc1nc2ccc3nc(NC(=O)c4ccc5c(c4)OCCO5)sc3c2s1,10,0.9,-5,-2
SMILES,FLuc inh counter,FLuc stim CS,PPC-1+TRAIL kill,C8 TRAIL sens
CCOC(=O)c1ccc2nc(NC(=O)c3ccco3)sc2c1,51*,0.5,12,27
CCOc1cccc2cc(C(=O)NCc3ccc(F)cc3)c(=N)oc12,x,x,x,6
CC(C)(C)OC(=O)NCCCC[C@H](NC(=O)c1[nH]cnc1C(=O)Nc1ccccc1)C(=O)OC(C)(C)C,x,x,3,59*
Cc1ccc(C(=O)COC(=O)CNS(=O)(=O)c2ccc(C)cc2)cc1,x,x,x,-7
COc1ccccc1C=NNC(=O)NN=Cc1ccccc1OC,x,x,x,65*
CCN(CC)S(=O)(=O)c1cccc(-c2nc3n(n2)Cc2ccccc2-3)c1,7,0.9,2,-4
CCOC(=O)c1sc(NC(=O)c2ccccc2)cc1C,69*,0.3,40,50*
COCCCn1cc(CN2CC(N3CCN(CCN(C)C)CC3)CS2(=O)=O)nn1 (configuration not stated),x,x,x,0
O=C(Nc1ccccc1)c1nc[nH]c1C(=O)Nc1ccccc1F,x,x,x,50*
Cc1ccc(C(=O)NCCN(C)C)c(C)c1,-3,1,-2,3
O=C(Nc1cccnc1)c1ccc(-c2ccc(Cl)cc2)o1,66*,0.3,28,-1
O=C(c1cc(C2CC2)nc2ccccc12)N1N=C(C(F)F)CC1(O)C(F)F (configuration not stated),-2,1,-2,-10
CN1CCN(C(CNC(=O)Nc2ccc(Cl)cc2)c2ccc(F)cc2)CC1 (configuration not stated),x,x,x,-11

# Source: PubChem BioAssay
